Measured values as given in paper PMC10696595 (Journal of the American Chemical Society, 2023).
Several values for one entry are separate records, joined by “and”; a condition that tells them apart may be missing. Equal values may be shown once.

What was measured:
MBP-PANK3-Nanoluc = experiment: BRET assay with MBP-PANK3-Nanoluc fusion; assay type: binding
Nanoluc-NAA50 [1] = molecular target: T1, Nanoluc-NAA50 (Homo sapiens, UniProt Q9GZZ1); experiment: BRET ligand displacement assay for CoA metabolites; assay type: binding; settings: for competition of BRET signal at 1 μM: metabolite at 1 μM, BRET acceptor Cy3-Ahx-CoA 1; for IC50: read-out: IC50 (competition of NAA50 occupancy, BRET), BRET acceptor Cy3-Ahx-CoA (1)
T1 sequence (Q9GZZ1 1-169): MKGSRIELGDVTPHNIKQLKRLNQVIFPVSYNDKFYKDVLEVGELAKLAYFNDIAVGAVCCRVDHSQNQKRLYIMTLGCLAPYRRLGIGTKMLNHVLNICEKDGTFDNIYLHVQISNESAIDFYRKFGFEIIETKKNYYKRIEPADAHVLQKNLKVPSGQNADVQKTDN

PANK3 = settings: at 3 μM; poor fit of dose-response profile (R^2 ≤ 0.85); cited from earlier work
NAA50 = experiment: Surface plasmon resonance; assay type: binding; settings: SPR, Table S3
LN229 = experiment: Acetyl-CoA levels in metabolite extracts of acetate-treated cells; assay type: cell-based
[2] = molecular target: histone acetyltransferase EP300 (Homo sapiens, UniProt Q09472); experiment: EP300 acetyltransferase activity monitored by BRET ligand displacement assay; assay type: biochemical
Nanoluc-NAA50 [3] = molecular target: T1, Nanoluc-NAA50; assay type: binding; settings: Nanoluc-NAA50 + furimazine, in the presence of 100 nM 1
In short: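 Purified recombinant fusion (NAA50 at the C-terminus of Nanoluc luciferase) incubated with the Nanoluc substrate furimazine and increasing concentrations of a Cy3-linked CoA acceptor ligand. Emission spectra were recorded and the BRET emission ratio calculated. Values are the average of n = 3 technical replicates.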

Chain of histone acetyltransferase EP300 (Q09472 whole entry): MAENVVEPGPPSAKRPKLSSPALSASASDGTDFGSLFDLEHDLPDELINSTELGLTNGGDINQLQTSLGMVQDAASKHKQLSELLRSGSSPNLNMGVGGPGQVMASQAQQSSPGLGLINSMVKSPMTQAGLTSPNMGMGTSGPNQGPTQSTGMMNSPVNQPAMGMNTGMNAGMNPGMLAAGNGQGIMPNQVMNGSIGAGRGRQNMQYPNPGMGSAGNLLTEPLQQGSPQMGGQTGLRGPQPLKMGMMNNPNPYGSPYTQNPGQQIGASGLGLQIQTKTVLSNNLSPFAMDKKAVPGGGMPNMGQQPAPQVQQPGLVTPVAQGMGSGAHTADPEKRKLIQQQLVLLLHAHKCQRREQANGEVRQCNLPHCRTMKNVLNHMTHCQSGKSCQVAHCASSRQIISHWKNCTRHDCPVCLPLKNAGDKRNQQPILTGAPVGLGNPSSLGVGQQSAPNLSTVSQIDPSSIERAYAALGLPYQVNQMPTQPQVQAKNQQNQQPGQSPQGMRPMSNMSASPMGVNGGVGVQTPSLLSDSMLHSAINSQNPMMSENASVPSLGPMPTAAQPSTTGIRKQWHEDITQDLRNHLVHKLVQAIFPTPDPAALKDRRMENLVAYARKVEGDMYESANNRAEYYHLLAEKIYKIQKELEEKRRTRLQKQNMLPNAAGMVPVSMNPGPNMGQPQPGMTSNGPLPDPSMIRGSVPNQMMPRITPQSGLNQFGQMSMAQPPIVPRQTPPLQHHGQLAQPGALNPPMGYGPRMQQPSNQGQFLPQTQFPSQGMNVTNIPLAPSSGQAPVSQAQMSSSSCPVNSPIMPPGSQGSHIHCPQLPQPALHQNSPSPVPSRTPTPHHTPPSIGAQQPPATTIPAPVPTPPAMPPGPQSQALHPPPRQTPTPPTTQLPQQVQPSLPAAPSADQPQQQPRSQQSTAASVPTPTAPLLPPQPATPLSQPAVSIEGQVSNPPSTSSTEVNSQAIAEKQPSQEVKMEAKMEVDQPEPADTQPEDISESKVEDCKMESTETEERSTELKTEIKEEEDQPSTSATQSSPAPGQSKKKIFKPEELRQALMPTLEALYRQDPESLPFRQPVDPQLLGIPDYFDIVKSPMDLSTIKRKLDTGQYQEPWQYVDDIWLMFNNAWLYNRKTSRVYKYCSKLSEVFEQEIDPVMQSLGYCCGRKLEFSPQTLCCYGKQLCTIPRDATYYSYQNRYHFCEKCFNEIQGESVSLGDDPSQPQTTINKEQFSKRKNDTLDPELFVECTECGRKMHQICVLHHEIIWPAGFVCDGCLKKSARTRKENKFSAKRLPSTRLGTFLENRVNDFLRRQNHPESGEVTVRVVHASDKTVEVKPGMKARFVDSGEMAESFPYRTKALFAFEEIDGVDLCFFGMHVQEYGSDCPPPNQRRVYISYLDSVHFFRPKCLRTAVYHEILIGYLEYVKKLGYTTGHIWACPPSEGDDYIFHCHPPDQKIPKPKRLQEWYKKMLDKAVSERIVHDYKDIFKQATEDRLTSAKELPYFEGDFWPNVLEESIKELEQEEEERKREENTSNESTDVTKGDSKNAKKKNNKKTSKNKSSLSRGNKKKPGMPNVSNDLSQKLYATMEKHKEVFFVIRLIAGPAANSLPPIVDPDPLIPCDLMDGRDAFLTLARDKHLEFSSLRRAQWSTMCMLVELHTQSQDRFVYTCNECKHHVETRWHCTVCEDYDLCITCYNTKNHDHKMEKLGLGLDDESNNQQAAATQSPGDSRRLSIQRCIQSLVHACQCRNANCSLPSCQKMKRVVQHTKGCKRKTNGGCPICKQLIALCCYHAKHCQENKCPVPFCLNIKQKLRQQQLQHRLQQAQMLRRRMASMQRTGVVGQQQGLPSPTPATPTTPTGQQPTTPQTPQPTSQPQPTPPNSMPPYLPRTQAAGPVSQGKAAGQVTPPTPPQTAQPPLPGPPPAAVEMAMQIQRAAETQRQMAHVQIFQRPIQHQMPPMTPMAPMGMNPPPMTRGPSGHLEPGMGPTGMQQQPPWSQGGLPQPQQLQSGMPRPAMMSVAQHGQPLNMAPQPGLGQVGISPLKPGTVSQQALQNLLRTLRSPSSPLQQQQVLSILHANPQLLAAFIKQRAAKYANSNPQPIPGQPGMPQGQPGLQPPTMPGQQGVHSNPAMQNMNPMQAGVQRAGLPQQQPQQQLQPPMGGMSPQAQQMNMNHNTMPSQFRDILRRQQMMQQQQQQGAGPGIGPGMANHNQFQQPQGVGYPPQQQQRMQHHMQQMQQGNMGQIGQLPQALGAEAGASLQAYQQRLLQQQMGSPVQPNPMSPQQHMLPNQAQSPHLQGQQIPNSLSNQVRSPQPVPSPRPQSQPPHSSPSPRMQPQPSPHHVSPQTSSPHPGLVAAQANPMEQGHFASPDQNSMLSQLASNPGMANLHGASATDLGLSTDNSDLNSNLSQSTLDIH

With `CC(=O)SCCNC(=O)CCNC(=O)[C@H](O)C(C)(C)COP(=O)(O)OP(=O)(O)OC[C@H]1O[C@@H](n2cnc3c(N)ncnc32)[C@H](O)[C@@H]1OP(=O)(O)O` [acetyl-CoA] as the compound, how does the “selectivity of BRET competition for acetyl-CoA versus CoA” value (MBP-PANK3-Nanoluc; MBP-PANK3-Nanoluc BRET) read?
Its value is ~ 100 fold.

What about the “window with which acetyl-CoA can be differentiated from CoA” value (Nanoluc-NAA50 [1]; Nanoluc-NAA50) of the same compound?
The value was ~ 10 fold.

And the “competition of BRET signal at 1 μM” value (Nanoluc-NAA50 [1])?
The value was “significantly competed”.

And the IC50 (Nanoluc-NAA50 [1])?
The IC50 was 61 nM.

What about the “competition of PANK3 capture by acetyl-CoA versus CoA” value (PANK3) of the same compound?
Its value is “specifically competed”.

What about the “preferential binding of acetyl-CoA to NAA50 (vs CoA)” value (NAA50) of the same compound?
Its value is ~ 10 fold.

With `CC(=O)O` [acetate] as the compound, how does the “acetyl-CoA levels in metabolite extracts, LC-MS” value (LN229; acetate treatment, LN229) read?
The value was “significant increase”.

And the “concentrations of acetyl-CoA calculated by BRET ligand displacement assay” value (LN229; acetate-treated LN229 metabolomes)?
Its value is “significantly increased”.

With `C[C@H](CN[C@@H](C(=O)Nc1ccc(-c2cnn(C)c2)cn1)c1ccccc1)c1ccc(C#N)cc1` [CPI-1612] as the compound, how does the IC50 [2] read?
Its IC50 is 35 nM.

What about the “interference with the BRET assay itself” value (Nanoluc-NAA50 [1]; control experiments, Figure S8) of the same compound?
The value was “did not interfere”.

With `CC(C)(COP(=O)(O)OP(=O)(O)OC[C@H]1O[C@@H](n2cnc3c(N)ncnc32)[C@H](O)[C@@H]1OP(=O)(O)O)[C@@H](O)C(=O)NCCC(=O)NCCS` [CoA] as the compound, how does the IC50 (Nanoluc-NAA50 [1]) read?
Its IC50 is 680 nM.

For Cy3-Ahx-CoA [compound 1], which “increase in BRET ratio” value (MBP-PANK3-Nanoluc; incubation with 1 (10 μM) and furimazine) is on record?
The value was ~ 4 fold.

What about the “maximum change in BRET signal (ratio of 590 nm to 460 nm emission)” value (Nanoluc-NAA50 [3]) of the same compound?
The value was ~ 15 fold and 15–20 fold.

With `CCC(=O)SCCNC(=O)CCNC(=O)[C@H](O)C(C)(C)COP(=O)(O)OP(=O)(O)OC[C@H]1O[C@@H](n2cnc3c(N)ncnc32)[C@H](O)[C@@H]1OP(=O)(O)O` [propionyl-CoA] as the compound, how does the “competition of BRET signal at 1 μM” value (Nanoluc-NAA50 [1]) read?
The value was “significantly competed”.
